Data from ChEMBL document CHEMBL3272330, “Synthesis and antimineralocorticoid activities of some 7alpha-cyano and 7alpha-alkoxycarbonylamino steroidal spirolactones” (1976).
Calls of active or inactive are those of the source. The calls are words filed in the database; no cut-off is given here.

Assays:
Rattus norvegicus [1] = assay: In vivo inhibition of deoxycorticosterone acetate-induced urinary electrolyte effect in ig dosed adrenalectomized rat measured over 4 hrs; type: functional, Urine
In short: (§1)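 Adrenalectomized rats (150-200 g) in groups of four each received 12 µg deoxycorticosterone acetate and 2.5 ml isotonic saline sc before intragastric test compound, with 2.4 mg/rat as the standard level. Urine was collected over 4 h. The value is the median effective dose (mg/rat) giving 50% inhibition of the DCA-induced rise in urinary Na/K ratio.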

Rattus norvegicus [2] = assay: In vivo inhibition of deoxycorticosterone acetate-induced urinary electrolyte effect in sc dosed adrenalectomized rat measured over 4 hrs; type: functional, Urine
In short: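 Groups of four adrenalectomized rats (150-200 g) were pretreated sc with 12 µg deoxycorticosterone acetate plus 2.5 ml isotonic saline, then dosed subcutaneously with test compound. The assay ran 4 h. MED (mg/rat) is the dose giving 50% inhibition of the DCA-induced increase in urinary Na/K ratio.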

Rattus norvegicus [3] = assay: In vivo inhibition of deoxycorticosterone acetate-induced urinary electrolyte effect in po dosed adrenalectomized rat measured over 4 hrs; type: functional, organism-based; conditions: Urine; in short: as §1

Compound	MED50 (Rattus norvegicus [1])	MED50 (Rattus norvegicus [2])	inhibition (Rattus norvegicus [3])
CCOC(=O)N[C@@H]1CC2=CC(=O)CC[C@]2(C)[C@H]2CC[C@@]3(C)[C@@H](CC[C@@]34CCC(=O)O4)[C@H]12	>2.4 mg	>2.4 mg	
C[C@]12CCC(=O)C=C1C[C@@H](C#N)[C@@H]1[C@@H]2CC[C@@]2(C)[C@H]1CC[C@@]2(O)CCC(=O)[O-].[K+]	2.3 mg		inactive
COC(=O)N[C@@H]1CC2=CC(=O)CC[C@]2(C)[C@H]2CC[C@@]3(C)[C@@H](CC[C@@]34CCC(=O)O4)[C@H]12	2 mg	0.79 mg	
C[C@]12C=CC(=O)C=C1C[C@@H](C#N)[C@@H]1[C@@H]2CC[C@@]2(C)[C@H]1CC[C@@]21CCC(=O)O1	>2.4 mg	2.3 mg	inactive
C[C@]12CCC(=O)C=C1C[C@@H](N=C=O)[C@@H]1[C@@H]2CC[C@@]2(C)[C@H]1CC[C@@]21CCC(=O)O1	>2.4 mg	>2.4 mg	
C[C@]12CCC(=O)C=C1C[C@@H](C#N)[C@@H]1[C@@H]2CC[C@@]2(C)[C@H]1CC[C@@]21CCC(=O)O1	>2.4 mg	0.39 mg	
C[C@]12CC[C@H]3[C@@H]([C@H](C#N)CC4=CC(=O)CC[C@@H]43)[C@@H]1CC[C@@]21CCC(=O)O1	>2.4 mg	1.3 mg	
